From ChEMBL document CHEMBL1240366, “Blockade of X4-tropic HIV-1 cellular entry by GSK812397, a potent noncompetitive CXCR4 receptor antagonist” (Antimicrob Agents Chemother, 2010) come the findings set out here.

Active and inactive are the calls of the source. The rule behind the calls is not given here.

The target in data set [1] is C-X-C chemokine receptor type 4 (Homo sapiens) (UniProt P61073). Nature of the data set: Noncompetitive antagonist activity at human CXCR4 expressed in HEK293 cells assessed as inhibition of SDF1-induced increase in intracellular calcium level treated 15 mins before agonist challenge measured after 1 hr by FLIPR assay. In kind it is functional, cell-based. (Calcium flux is commonly read through the fluorescence of an indicator in the cells.)

Data set [2] addresses T1, Cytochrome P450 1A2 (Homo sapiens, UniProt P05177).
T1 sequence (P05177 whole entry): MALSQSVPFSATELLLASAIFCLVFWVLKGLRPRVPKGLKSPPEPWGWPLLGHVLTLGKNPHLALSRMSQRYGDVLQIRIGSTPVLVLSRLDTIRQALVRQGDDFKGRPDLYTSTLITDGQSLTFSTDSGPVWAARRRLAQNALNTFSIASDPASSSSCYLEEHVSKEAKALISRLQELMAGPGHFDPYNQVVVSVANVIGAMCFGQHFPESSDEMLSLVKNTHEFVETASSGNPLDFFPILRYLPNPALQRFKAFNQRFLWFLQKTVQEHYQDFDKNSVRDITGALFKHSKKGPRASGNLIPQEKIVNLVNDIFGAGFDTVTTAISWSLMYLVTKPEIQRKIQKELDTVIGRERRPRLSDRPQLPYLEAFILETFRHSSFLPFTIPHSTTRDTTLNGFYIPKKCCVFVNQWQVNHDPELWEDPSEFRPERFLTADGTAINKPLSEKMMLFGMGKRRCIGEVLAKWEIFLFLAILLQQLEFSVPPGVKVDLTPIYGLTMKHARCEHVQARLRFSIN
Nature of the data set: Inhibition of CYP1A2 up to 30 uM. In kind it is ADME.

The target in data set [3] is Cytochrome P450 2C9 (Homo sapiens, UniProt P11712). The data set can be described thus: Inhibition of CYP2C9 up to 30 uM. It counts as ADME.
For data set [4], the target named is C-X-C chemokine receptor type 4 (Homo sapiens) (UniProt P61073). Nature of the data set: Inhibition of CXCR4-mediated chemotaxis in SDF1-stimulated human U937 cells treated 15 mins before SDF1 challenge measured after 2 hrs by luminescence assay. It counts as cell-based. The settings on record: U-937. The method in brief:
(§1)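 U937 cells (endogenous CXCR4) in RPMI with 2% FCS and 10 mM HEPES, 5 × 10^6 cells/ml, preincubated 15 min with compound, then placed above a 5.0 μm filter. The lower chamber held the same compound concentration plus SDF-1. Migration ran 2 h. Migrated cells were quantified by ATP luminescence. Viability was checked under identical conditions. For mode of action, SDF-1 concentration-response curves were run at increasing compound concentrations.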

Data set [5] in a line: Volume of distribution at steady state in monkey at 1 mg/kg, iv administered as single dose after 24 hrs by liquid chromatography-mass spectroscopy. In kind it is ADME, organism-based, Macaca mulatta. Further details: dose 1 mg/kg, route intravenous. Conditions: rhesus monkey, in vivo, read-out: Vdss.
For data set [6], the system named is Human immunodeficiency virus 1. Nature of the data set: Antiviral activity against HIV1 isolate 05-121776 assessed as inhibition of viral replication after 7 days by scintillation counting. Conditions: Human immunodeficiency virus 1, isolate 05-121776, 168 h. It counts as functional, organism-based.
For data set [7], the system named is Human immunodeficiency virus 1. Nature of the data set: Antiviral activity against HIV1 isolate 05-121788 assessed as inhibition of viral replication after 7 days by scintillation counting. In kind it is functional, organism-based. Conditions: Human immunodeficiency virus 1, isolate 05-121788, 168 h.
Data set [8] relates to Human immunodeficiency virus 1. Nature of the data set: Antiviral activity against HIV1 isolate 05-121785 assessed as inhibition of viral replication after 7 days by scintillation counting. In kind it is functional, organism-based. Conditions: Human immunodeficiency virus 1, isolate 05-121785, 168 h.
Data set [9] has as its system Human immunodeficiency virus 1. The data set can be described thus: Antiviral activity against HIV1 Bal infected in human HOS cells after 72 hrs by luminescence assay. The settings on record: Human immunodeficiency virus 1, Bal. In kind it is functional, organism-based. The method in brief:
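R5-tropic virus infection of HOS cells (hCXCR4/hCCR5/hCD4, LTR-luciferase reporter). Cells were plated in DMEM with 2% FCS overnight, pre-incubated with compound for 1 h, then given virus pre-mixed with compound. Incubation was 72 h at 37°C. Read-out was luciferase luminescence. IC50 from a four-parameter logistic fit.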

Data set [10] has as its system Human immunodeficiency virus 1. The data set can be described thus: Antiviral activity against HIV1 3B infected in human HOS cells after 72 hrs by luminescence assay. In kind it is functional, organism-based. The settings on record: Human immunodeficiency virus 1, 3B. The method in brief:
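HOS cells express hCXCR4, hCCR5 and hCD4 plus an HIV-1 LTR-luciferase reporter. 6,000 cells/well were plated in DMEM with 2% FCS and grown overnight, then pre-incubated with compound for 1 h. Virus pre-mixed with compound was added, and cells were incubated 72 h at 37°C. Read-out was luciferase luminescence. IC50 from a four-parameter logistic fit.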

Data set [11] addresses C-X-C chemokine receptor type 4 (Homo sapiens) (UniProt P61073). Nature of the data set: Noncompetitive inhibition of CXCR4-mediated chemotaxis in SDF1-stimulated human U937 cells treated 15 mins before SDF1 challenge measured after 2 hrs by luminescence assay. Conditions: U-937. In kind it is cell-based. The method in brief: as §1
For data set [12], the system named is Human immunodeficiency virus 1. The data set can be described thus: Antiviral activity against HIV1 JRCSF assessed as inhibition of viral replication by cell-based assay. In kind it is functional. The settings on record: JRCSF ISOLATE.

C-X-C chemokine receptor type 4 (Homo sapiens), sequence (P61073 whole entry): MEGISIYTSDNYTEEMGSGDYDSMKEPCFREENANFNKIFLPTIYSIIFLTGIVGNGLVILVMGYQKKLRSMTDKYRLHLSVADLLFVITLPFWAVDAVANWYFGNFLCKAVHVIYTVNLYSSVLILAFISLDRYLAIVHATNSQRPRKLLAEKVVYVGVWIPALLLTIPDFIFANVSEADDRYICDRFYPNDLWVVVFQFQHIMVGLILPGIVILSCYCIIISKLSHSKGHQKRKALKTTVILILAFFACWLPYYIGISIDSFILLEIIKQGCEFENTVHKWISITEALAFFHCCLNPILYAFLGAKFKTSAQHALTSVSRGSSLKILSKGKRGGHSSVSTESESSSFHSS
Cytochrome P450 2C9, sequence (P11712 whole entry): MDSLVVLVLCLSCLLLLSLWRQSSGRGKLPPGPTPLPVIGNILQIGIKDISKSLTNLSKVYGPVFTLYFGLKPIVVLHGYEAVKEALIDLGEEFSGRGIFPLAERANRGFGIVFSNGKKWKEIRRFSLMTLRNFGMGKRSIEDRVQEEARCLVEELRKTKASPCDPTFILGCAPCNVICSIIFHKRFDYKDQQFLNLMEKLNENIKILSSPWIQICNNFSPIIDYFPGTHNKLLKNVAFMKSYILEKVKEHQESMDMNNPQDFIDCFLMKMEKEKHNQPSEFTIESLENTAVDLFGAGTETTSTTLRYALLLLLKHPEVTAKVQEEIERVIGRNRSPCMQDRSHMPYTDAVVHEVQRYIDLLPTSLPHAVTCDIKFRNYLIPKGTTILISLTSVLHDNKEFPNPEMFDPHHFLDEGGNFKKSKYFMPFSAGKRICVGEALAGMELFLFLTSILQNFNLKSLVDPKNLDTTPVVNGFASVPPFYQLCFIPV

For orientation: IC50 means the concentration needed to halve the response being measured. As to `CN1CCN(c2cccc3nc(CN(C)[C@H]4CCCc5cccnc54)c(CO)n23)CC1`, the result in [1] was Active. Besides, the “inhibition (INH)” value in data set [2] and in data set [3] was “Not Active” throughout. In addition, in data set [4], the inhibition result was “Dose-dependent effect”. For the same compound, in data set [5], the Vd came to 5.9 L/kg. Besides, the IC50 in [6] is 1 nM; in data set [7], 1 nM; in data set [8], 1 nM; in data set [9], over 2500 nM; in [10], 1.5 nM. Besides, the inhibition entry in data set [11] was “Active”. In [12], the inhibition result is “inactive”.
